Usually IC50 stands for the concentration that inhibits the measured activity by half. A lower IC50 goes with higher potency.

The nature of series [1]: Stability in neutral pH after 48 hrs. Type of series: physicochemical. The note with it: read-out: Stability.
The next series has as its target Trypsin (Homo sapiens) (UniProt P07477+P07478+P35030). Put plainly: Inhibition of trypsin up to 100 uM. The class given is protein assay.
Another series concerns the target 20S proteasome. In words: Inhibition of human 20S proteasome. Type of series: subcellular.
The species named for a further series is Homo sapiens. Put plainly: Inhibition of chymotrypsin up to 100 uM.
The nature of series [2]: Stability in neutral pH after 24 hrs. Type of series: physicochemical. The conditions noted are these: read-out: Stability. In a few lines:
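Compound solutions in 20% MeOH incubated in horse serum or water at pH 7 for 24 h. Recovery estimated by HPLC.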

The test system of another series is PBMC. Put plainly: Inhibition of LPS-induced TNFalpha production in human PBMC. The class given is functional, cell-based. Summed up: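 Human PBMC isolated from heparinized healthy-donor blood on 80% Percoll, washed twice in PBS, in RPMI1640 with 10% heat-inactivated FCS. Cells preincubated 1 h with compound or DMSO (final 0.1%), then stimulated with LPS (1 μg/mL). After overnight culture, supernatant TNF-α measured. IC50 reported.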

The subject of another series is MDA-MB-231. Put plainly: Cytotoxicity against human MDA-MB-231 cell line. Type of series: functional, cell-based.
For another series, the system named is HCT-116. In words: Cytotoxicity against human HCT116 cell line. The class given is cell-based.
The test system of a further series is NCI-H460. In words: Cytotoxicity against human H460 cell line. Type of series: functional, cell-based.
Series [3] in a line: Stability in alkaline pH after 48 hrs. The note with it: read-out: Stability. Type of series: physicochemical.

Calls of active or inactive are those of the source. The rule behind the calls is not given here.

As to `CCCCCC[C@H]1C(=O)N[C@](C(=O)SC[C@H](NC(C)=O)C(=O)O)([C@@H](O)[C@@H]2C=CCCC2)[C@@]1(C)O` [CINNABARAMIDE F], the remaining at 48 h in series [1] was over 90%. In addition, the result on Trypsin (Homo sapiens) and in the series filed under Homo sapiens was inactive. Further, the midpoint of inhibition at 20S proteasome, the IC50, lay at 6 nM.
Take `CCCCCC[C@H]1C(=O)N[C@@]2(C[C@@H]3C=CCCC3)C(=O)O[C@@]12C` [CINNABARAMIDE C]: the result on Trypsin (Homo sapiens) and in the series filed under Homo sapiens was inactive. On 20S proteasome, this molecule showed a half-maximal inhibitory concentration (IC50) of 12 nM. Moreover, in [2], the remaining at 24 h worked out at 50%.
As for `CCCCCC[C@H]1C(=O)N[C@](C(=O)O)([C@@H](O)[C@@H]2C=CCCC2)[C@@]1(C)O` [CINNABARAMIDE E], the outcome at Trypsin (Homo sapiens) and in the series filed under Homo sapiens was inactive. The same molecule displayed an IC50 against 20S proteasome of 136 nM.
Turning to `CCCCCC[C@H]1C(=O)N[C@@]2([C@@H](O)[C@@H]3C=CCCC3)C(=O)O[C@@]12C` [CINNABARAMIDE A], the IC50 in the series with PBMC is 500 nM; with MDA-MB-231, 1000 nM; at 20S proteasome, 1 nM; in the series with NCI-H460, 1000 nM. For the same molecule, the Activity with HCT-116 came out at 10 nM. The outcome on Trypsin (Homo sapiens) and in the series filed under Homo sapiens was inactive. For the same molecule, the remaining at 24 h in series [2] is 50%.
`CCCCCC(O)[C@H]1C(=O)N[C@](C(=O)O)([C@@H](O)[C@@H]2C=CCCC2)[C@@]1(C)O` (stereo partly specified) [CINNABARAMIDE D]: the outcome on Trypsin (Homo sapiens) and in the series listed under Homo sapiens was inactive. In addition, on 20S proteasome, half-maximal inhibition (IC50) was put at 100 nM.
Regarding `CCCCCC(O)[C@H]1C(=O)N[C@@]2([C@@H](O)[C@@H]3C=CCCC3)C(=O)O[C@@]12C` (stereo partly specified) [CINNABARAMIDE B], the result on Trypsin (Homo sapiens) and in the series filed under Homo sapiens was inactive. At 20S proteasome, this molecule returned an IC50 of 245 nM. Besides, the remaining at 24 h in series [2] came out at 50%.
For the molecule `CCCCCC[C@H]1C(=O)N[C@](C(=O)SC[C@H](NC(C)=O)C(=O)OC)([C@@H](O)[C@@H]2C=CCCC2)[C@@]1(C)O` [CINNABARAMIDE G], the values for the remaining at 48 h in series [3] and in series [1] were 45% and 90%, respectively. The result at Trypsin (Homo sapiens) and in the series filed under Homo sapiens was inactive. The same molecule yielded an IC50 against 20S proteasome of 0.6 nM.

Source of the values: ChEMBL document CHEMBL1141377 (J Nat Prod, 2007).
